Measurements published in ChEMBL document CHEMBL1154876, “Synthesis and antimicrobial studies on novel sulfonamides containing 4-azidomethyl coumarin” (2010).
≈ marks a conversion by molar mass, not a printed value.

What was measured:
Format in all cases: functional
Aspergillus niger = test: Antifungal activity against Aspergillus niger after 48 to 72 hrs by broth microdilution method
How it was run: (§1)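 Test compounds were prepared as 10 mg/ml DMSO stocks and serially diluted twofold in Sabouraud's dextrose broth over 500, 250, 125, 62.5, 31.25, 16, 8, 4, 2 and 1, alongside fluconazole as reference. Plates were inoculated with 1–5 × 10⁴ cfu/ml and held at 25 °C for 48–72 h. The MIC was the lowest concentration showing no visible growth.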

Mucor = test: Antifungal activity against Mucor fuscus after 48 to 72 hrs by broth micro dilution method; how it was run: as §1
Penicillium chrysogenum = test: Antifungal activity against Penicillium chrysogenum after 48 to 72 hrs by broth microdilution method; how it was run: as §1
Aspergillus fumigatus = test: Antifungal activity against Aspergillus fumigatus after 48 to 72 hrs by broth microdilution method; how it was run: as §1
Escherichia coli = test: Antibacterial activity against Escherichia coli MTCC 1089 after 18 hrs by broth microdilution method; details: MTCC 1089, 18 h
Pseudomonas aeruginosa = test: Antibacterial activity against Pseudomonas aeruginosa MTCC 1034 after 18 hrs by broth microdilution method; details: MTCC 1034, 18 h
Candida albicans = test: Antifungal activity against Candida albicans after 48 to 72 hrs by broth microdilution method; how it was run: as §1
Enterococcus faecalis = test: Antibacterial activity against Streptococcus faecalis MTCC 3382 after 18 hrs by broth microdilution method; details: MTCC 3382, 18 h
Fusarium oxysporum = test: Antifungal activity against Fusarium oxysporum after 48 to 72 hrs by broth microdilution method; how it was run: as §1
Bacillus subtilis = test: Antibacterial activity against Bacillus subtilis MTCC 297 after 18 hrs by broth microdilution method; details: MTCC 297, 18 h
Klebsiella pneumoniae = test: Antibacterial activity against Klebsiella pneumoniae MTCC 3384 after 18 hrs by broth microdilution method; details: MTCC 3384, 18 h
Staphylococcus aureus = test: Antibacterial activity against Staphylococcus aureus MTCC 3160 after 18 hrs by broth microdilution method; details: MTCC 3160, 18 h

Compound `Cc1cc2oc(=O)cc(CN=[N+]=[N-])c2cc1S(=O)(=O)Nc1ccccc1` has an MIC (Aspergillus niger) of 8 µg/mL (≈ 21.6 µM), an MIC (Mucor) of 4 µg/mL (≈ 10.8 µM) and an MIC (Penicillium chrysogenum) of 2 µg/mL (≈ 5.4 µM). The MIC (Aspergillus fumigatus) was 8 µg/mL (≈ 21.6 µM), the MIC (Escherichia coli) was 125 µg/mL (≈ 337 µM) and the MIC (Pseudomonas aeruginosa) was 125 µg/mL (≈ 337 µM). The MIC (Candida albicans) was 16 µg/mL (≈ 43.2 µM), the MIC (Enterococcus faecalis) was 31.2 µg/mL (≈ 84.4 µM) and the MIC (Fusarium oxysporum) was 4 µg/mL (≈ 10.8 µM). It also gave an MIC (Bacillus subtilis) of 31.2 µg/mL (≈ 84.4 µM), an MIC (Klebsiella pneumoniae) of 125 µg/mL (≈ 337 µM) and an MIC (Staphylococcus aureus) of 4 µg/mL (≈ 10.8 µM).

Work on `Cc1cccc(NS(=O)(=O)c2cc3c(CN=[N+]=[N-])cc(=O)oc3cc2C)c1` yielded an MIC (Aspergillus niger) of 1 µg/mL (≈ 2.6 µM), an MIC (Mucor) of 62.5 µg/mL (≈ 163 µM) and an MIC (Penicillium chrysogenum) of 8 µg/mL (≈ 20.8 µM). The MIC (Aspergillus fumigatus) was 8 µg/mL (≈ 20.8 µM), the MIC (Escherichia coli) was greater than 500 µg/mL and the MIC (Pseudomonas aeruginosa) was 2 µg/mL (≈ 5.2 µM). For the same compound, the MIC (Candida albicans) was 4 µg/mL (≈ 10.4 µM), the MIC (Enterococcus faecalis) was 250 µg/mL (≈ 650 µM) and the MIC (Fusarium oxysporum) was 125 µg/mL (≈ 325 µM). For the same compound, the MIC (Bacillus subtilis) was 16 µg/mL (≈ 41.6 µM), the MIC (Klebsiella pneumoniae) was 4 µg/mL (≈ 10.4 µM) and the MIC (Staphylococcus aureus) was 16 µg/mL (≈ 41.6 µM).

`Cc1ccc(NS(=O)(=O)c2cc3c(CN=[N+]=[N-])cc(=O)oc3cc2C)cc1` gave an MIC (Aspergillus niger) of 4 µg/mL (≈ 10.4 µM), an MIC (Mucor) of 62.5 µg/mL (≈ 163 µM) and an MIC (Penicillium chrysogenum) of 16 µg/mL (≈ 41.6 µM). For the same compound, the MIC (Aspergillus fumigatus) was 16 µg/mL (≈ 41.6 µM), the MIC (Escherichia coli) was greater than 500 µg/mL and the MIC (Pseudomonas aeruginosa) was 125 µg/mL (≈ 325 µM). It also gave an MIC (Candida albicans) of 1 µg/mL (≈ 2.6 µM), an MIC (Enterococcus faecalis) of 16 µg/mL (≈ 41.6 µM) and an MIC (Fusarium oxysporum) of 1 µg/mL (≈ 2.6 µM). The MIC (Bacillus subtilis) was 8 µg/mL (≈ 20.8 µM), the MIC (Klebsiella pneumoniae) was 1 µg/mL (≈ 2.6 µM) and the MIC (Staphylococcus aureus) was 16 µg/mL (≈ 41.6 µM).

In the case of `Cc1cc2oc(=O)cc(CN=[N+]=[N-])c2cc1S(=O)(=O)Nc1ccccc1Cl`, the MIC (Aspergillus niger) is reported as 62.5 µg/mL (≈ 154 µM), the MIC (Mucor) is reported as 16 µg/mL (≈ 39.5 µM) and the MIC (Penicillium chrysogenum) is reported as 31.2 µg/mL (≈ 77.2 µM). It also gave an MIC (Aspergillus fumigatus) of 31.2 µg/mL (≈ 77.2 µM), an MIC (Escherichia coli) greater than 500 µg/mL and an MIC (Pseudomonas aeruginosa) of 31.2 µg/mL (≈ 77.2 µM). For the same compound, the MIC (Candida albicans) was 62.5 µg/mL (≈ 154 µM), the MIC (Enterococcus faecalis) was 1 µg/mL (≈ 2.47 µM) and the MIC (Fusarium oxysporum) was 4 µg/mL (≈ 9.88 µM). The MIC (Bacillus subtilis) was 125 µg/mL (≈ 309 µM), the MIC (Klebsiella pneumoniae) was 1 µg/mL (≈ 2.47 µM) and the MIC (Staphylococcus aureus) was 1 µg/mL (≈ 2.47 µM).

`Cc1cc2oc(=O)cc(CN=[N+]=[N-])c2cc1S(=O)(=O)Nc1c(C)cccc1C` gave an MIC (Aspergillus niger) of 8 µg/mL (≈ 20.1 µM), an MIC (Mucor) of 16 µg/mL (≈ 40.2 µM) and an MIC (Penicillium chrysogenum) of 31.2 µg/mL (≈ 78.4 µM). For the same compound, the MIC (Aspergillus fumigatus) was 2 µg/mL (≈ 5.02 µM), the MIC (Escherichia coli) was greater than 500 µg/mL and the MIC (Pseudomonas aeruginosa) was 2 µg/mL (≈ 5.02 µM). For the same compound, the MIC (Candida albicans) was 8 µg/mL (≈ 20.1 µM), the MIC (Enterococcus faecalis) was greater than 500 µg/mL and the MIC (Fusarium oxysporum) was 1 µg/mL (≈ 2.51 µM). For the same compound, the MIC (Bacillus subtilis) was greater than 500 µg/mL, the MIC (Klebsiella pneumoniae) was 1 µg/mL (≈ 2.51 µM) and the MIC (Staphylococcus aureus) was 125 µg/mL (≈ 314 µM).

`COc1ccccc1NS(=O)(=O)c1cc2c(CN=[N+]=[N-])cc(=O)oc2cc1C` showed an MIC (Aspergillus niger) of 16 µg/mL (≈ 40 µM), an MIC (Mucor) of 31.2 µg/mL (≈ 78 µM) and an MIC (Penicillium chrysogenum) greater than 500 µg/mL. It also gave an MIC (Aspergillus fumigatus) of 62.5 µg/mL (≈ 156 µM), an MIC (Escherichia coli) of 250 µg/mL (≈ 624 µM) and an MIC (Pseudomonas aeruginosa) of 125 µg/mL (≈ 312 µM). The MIC (Candida albicans) was 31.2 µg/mL (≈ 78 µM), the MIC (Enterococcus faecalis) was 1 µg/mL (≈ 2.5 µM) and the MIC (Fusarium oxysporum) was 1 µg/mL (≈ 2.5 µM). For the same compound, the MIC (Bacillus subtilis) was greater than 500 µg/mL, the MIC (Klebsiella pneumoniae) was 62.5 µg/mL (≈ 156 µM) and the MIC (Staphylococcus aureus) was 31.2 µg/mL (≈ 78 µM).

`COc1cccc(NS(=O)(=O)c2cc3c(CN=[N+]=[N-])cc(=O)oc3cc2C)c1` was tested, and the MIC (Aspergillus niger) was 2 µg/mL (≈ 4.99 µM), the MIC (Mucor) was 4 µg/mL (≈ 9.99 µM) and the MIC (Penicillium chrysogenum) was 125 µg/mL (≈ 312 µM). For the same compound, the MIC (Aspergillus fumigatus) was 31.2 µg/mL (≈ 78 µM), the MIC (Escherichia coli) was greater than 500 µg/mL and the MIC (Pseudomonas aeruginosa) was 1 µg/mL (≈ 2.5 µM). It also gave an MIC (Candida albicans) of 8 µg/mL (≈ 20 µM), an MIC (Enterococcus faecalis) of 1 µg/mL (≈ 2.5 µM) and an MIC (Fusarium oxysporum) of 1 µg/mL (≈ 2.5 µM). For the same compound, the MIC (Bacillus subtilis) was greater than 500 µg/mL, the MIC (Klebsiella pneumoniae) was 2 µg/mL (≈ 4.99 µM) and the MIC (Staphylococcus aureus) was 16 µg/mL (≈ 40 µM).

For `Cc1ccc(NS(=O)(=O)c2cc3c(CN=[N+]=[N-])cc(=O)oc3cc2C)cc1C`, the MIC (Aspergillus niger) was 4 µg/mL (≈ 10 µM), the MIC (Mucor) was 1 µg/mL (≈ 2.51 µM) and the MIC (Penicillium chrysogenum) was 2 µg/mL (≈ 5.02 µM). It also gave an MIC (Aspergillus fumigatus) of 8 µg/mL (≈ 20.1 µM), an MIC (Escherichia coli) of 125 µg/mL (≈ 314 µM) and an MIC (Pseudomonas aeruginosa) of 125 µg/mL (≈ 314 µM). It also gave an MIC (Candida albicans) of 8 µg/mL (≈ 20.1 µM), an MIC (Enterococcus faecalis) of 8 µg/mL (≈ 20.1 µM) and an MIC (Fusarium oxysporum) of 1 µg/mL (≈ 2.51 µM). For the same compound, the MIC (Bacillus subtilis) was 31.2 µg/mL (≈ 78.4 µM), the MIC (Klebsiella pneumoniae) was 125 µg/mL (≈ 314 µM) and the MIC (Staphylococcus aureus) was 4 µg/mL (≈ 10 µM).

`Cc1ccc(NS(=O)(=O)c2cc3c(CN=[N+]=[N-])cc(=O)oc3cc2C)c(C)c1` gave an MIC (Aspergillus niger) of 4 µg/mL (≈ 10 µM), an MIC (Mucor) of 16 µg/mL (≈ 40.2 µM) and an MIC (Penicillium chrysogenum) of 31.2 µg/mL (≈ 78.4 µM). For the same compound, the MIC (Aspergillus fumigatus) was 16 µg/mL (≈ 40.2 µM), the MIC (Escherichia coli) was greater than 500 µg/mL and the MIC (Pseudomonas aeruginosa) was 4 µg/mL (≈ 10 µM). For the same compound, the MIC (Candida albicans) was 8 µg/mL (≈ 20.1 µM), the MIC (Enterococcus faecalis) was 62.5 µg/mL (≈ 157 µM) and the MIC (Fusarium oxysporum) was 1 µg/mL (≈ 2.51 µM). For the same compound, the MIC (Bacillus subtilis) was 125 µg/mL (≈ 314 µM), the MIC (Klebsiella pneumoniae) was 62.5 µg/mL (≈ 157 µM) and the MIC (Staphylococcus aureus) was 16 µg/mL (≈ 40.2 µM).

With `COc1ccc(NS(=O)(=O)c2cc3c(CN=[N+]=[N-])cc(=O)oc3cc2C)cc1` the MIC (Aspergillus niger) was 2 µg/mL (≈ 4.99 µM), the MIC (Mucor) was 250 µg/mL (≈ 624 µM) and the MIC (Penicillium chrysogenum) was 250 µg/mL (≈ 624 µM). For the same compound, the MIC (Aspergillus fumigatus) was 2 µg/mL (≈ 4.99 µM), the MIC (Escherichia coli) was 250 µg/mL (≈ 624 µM) and the MIC (Pseudomonas aeruginosa) was 8 µg/mL (≈ 20 µM). For the same compound, the MIC (Candida albicans) was 8 µg/mL (≈ 20 µM), the MIC (Enterococcus faecalis) was 1 µg/mL (≈ 2.5 µM) and the MIC (Fusarium oxysporum) was 1 µg/mL (≈ 2.5 µM). The MIC (Bacillus subtilis) was greater than 500 µg/mL, the MIC (Klebsiella pneumoniae) was 1 µg/mL (≈ 2.5 µM) and the MIC (Staphylococcus aureus) was 4 µg/mL (≈ 9.99 µM).

`CCOc1ccc(NS(=O)(=O)c2cc3c(CN=[N+]=[N-])cc(=O)oc3cc2C)cc1` gave an MIC (Aspergillus niger) of 250 µg/mL (≈ 603 µM), an MIC (Mucor) of 62.5 µg/mL (≈ 151 µM) and an MIC (Penicillium chrysogenum) greater than 500 µg/mL. The MIC (Aspergillus fumigatus) was greater than 500 µg/mL, the MIC (Escherichia coli) was 62.5 µg/mL (≈ 151 µM) and the MIC (Pseudomonas aeruginosa) was 62.5 µg/mL (≈ 151 µM). The MIC (Candida albicans) was 16 µg/mL (≈ 38.6 µM), the MIC (Enterococcus faecalis) was 1 µg/mL (≈ 2.41 µM) and the MIC (Fusarium oxysporum) was 1 µg/mL (≈ 2.41 µM). For the same compound, the MIC (Bacillus subtilis) was greater than 500 µg/mL, the MIC (Klebsiella pneumoniae) was 16 µg/mL (≈ 38.6 µM) and the MIC (Staphylococcus aureus) was 2 µg/mL (≈ 4.83 µM).

`O=C(O)c1cn(C2CC2)c2cc(N3CCNCC3)c(F)cc2c1=O` [CIPROFLOXACIN] was tested, and the MIC (Pseudomonas aeruginosa) was 1 µg/mL (≈ 3.02 µM), the MIC (Enterococcus faecalis) was 1 µg/mL (≈ 3.02 µM) and the MIC (Bacillus subtilis) was 1 µg/mL (≈ 3.02 µM). It also gave an MIC (Klebsiella pneumoniae) of 1 µg/mL (≈ 3.02 µM) and an MIC (Staphylococcus aureus) of 1 µg/mL (≈ 3.02 µM).

For `OC(Cn1cncn1)(Cn1cncn1)c1ccc(F)cc1F` [FLUCONAZOLE], the MIC (Aspergillus niger) was 8 µg/mL (≈ 26.1 µM), the MIC (Mucor) was 8 µg/mL (≈ 26.1 µM) and the MIC (Penicillium chrysogenum) was 8 µg/mL (≈ 26.1 µM). It also gave an MIC (Aspergillus fumigatus) of 8 µg/mL (≈ 26.1 µM), an MIC (Candida albicans) of 8 µg/mL (≈ 26.1 µM) and an MIC (Fusarium oxysporum) of 8 µg/mL (≈ 26.1 µM).
